Key:
[1] = molecular target: Human immunodeficiency virus type 1 reverse transcriptase (Human immunodeficiency virus 1) (UniProt Q72547); assay: Inhibitory activity against HIV-1 replication in MT-4 cells; type: functional, cell-based; details: MT4
How it was run: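 HTLV-IIIB strain of HIV in MT-4 cells, run in parallel with cytotoxicity on uninfected MT-4 cells. The read-out is protection of infected cells from virus-induced cytopathic effect. ED50 is the dose giving 50% protection.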

MT4 = assay: Cytotoxic dose in MT-4 cells; type: functional; details: Homo sapiens, read-out: CD50 (the source's name)
[2] = molecular target: Human immunodeficiency virus type 1 reverse transcriptase (Human immunodeficiency virus 1) (UniProt Q72547); assay: Selectivity index is the […] values against inhibition of HIV-1 in MT-4 cells; type: functional, cell-based; details: MT4
How it was run: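 Selectivity index is CD50 (50% viability reduction of uninfected MT-4 cells) divided by ED50 (50% protection of HIV-infected MT-4 cells against cytopathic effect). Both come from parallel assays.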

| Compound | ED50 [1] [µM] | CC50 (MT4) [µM] | SI [2] |
| --- | --- | --- | --- |
| O=c1[nH]c(=O)n([C@H]2C[C@H](F)[C@@H](CO)O2)cc1Br | 0.41 | 24 | 59 |
| COc1ccn([C@H]2C[C@H](F)[C@@H](CO)O2)c(=O)n1 | 46 | 348 | 7.6 |
| OC[C@H]1O[C@@H](n2cnc3c(O)ncnc32)C[C@@H]1F | 484 | 500 | 1 |
| Nc1ncnc2c1ncn2[C@H]1C[C@H](F)[C@@H](CO)O1 | 50 | 557 | 11.1 |
| O=c1[nH]c(=O)n([C@H]2C[C@H](F)[C@@H](CO)O2)cc1F | > 20 | 40 | < 2 |
| Cc1cn([C@H]2C[C@H](F)[C@@H](CO)O2)c(=O)[nH]c1=O [ALOVUDINE] | 0.001 | 0.197 | 197 |
| Cc1cn([C@H]2C=C(F)[C@@H](CO)O2)c(=O)[nH]c1=O | 11 | 240 | 22 |
| O=c1[nH]c(=O)n([C@H]2C[C@H](F)[C@@H](CO)O2)cc1Cl [RALURIDINE] | 0.38 | 535 | 1410 |
| O=c1[nH]c(=O)n([C@H]2C[C@H](F)[C@@H](CO)O2)cc1I | 0.16 | 2.17 | 13.6 |
| Nc1ccn([C@@H]2O[C@H](CO)C[C@@H]2F)c(=O)n1 | 9.8 | 117 | 12 |
| Nc1ncnc2c1ncn2[C@H]1CC[C@@H](CO)O1 | 6.4 | 890 | 139 |
| [N-]=[N+]=N[C@H]1C[C@H](n2cnc3c(O)ncnc32)O[C@@H]1CO | > 8 | 15 | < 2 |
| Cc1cn([C@@H]2O[C@H](CO)C[C@H]2F)c(=O)nc1N | > 500 | > 500 |  |
| [N-]=[N+]=N[C@H]1C[C@H](n2c(Br)nc3c(N)ncnc32)O[C@@H]1CO | > 500 | 409 | < 1 |
| Cc1cn([C@@H]2O[C@H](CO)C[C@H]2F)c(=O)[nH]c1=O | 53 | > 500 | > 9.4 |
| Nc1ncnc2c1nc(Br)n2[C@H]1CC[C@@H](CO)O1 | 484 | 500 | 1 |
| O=c1ccn([C@H]2C[C@H](F)[C@@H](CO)O2)c(=O)[nH]1 | 0.04 | 16 | 400 |
| Cc1cn([C@H]2C[C@H](N=[N+]=[N-])[C@@H](CO)O2)c(=O)[nH]c1=O [ZIDOVUDINE] | 0.003 | 4.8 | 1600 |
| [N-]=[N+]=N[C@H]1C[C@H](n2cnc3c(N)ncnc32)O[C@@H]1CO | 5 |  |  |
| Cc1cn([C@H]2C[C@H](F)[C@@H](CO)O2)c(=O)nc1N | 1.7 | 7.7 | 4.5 |
| Cc1cn([C@@H]2O[C@H](CO)C[C@@H]2F)c(=O)[nH]c1=O | > 500 | > 500 |  |
